# Assay results reported in ChEMBL document CHEMBL4706662, “Design and Evaluation of Peptide Dual-Agonists of GLP-1 and NPY2 Receptors for Glucoregulation and Weight Loss with Mitigated Nausea and Emesis” (J Med Chem, 2021).
# Calls of active or inactive are those of the source. The calls are words filed in the database; no cut-off is given here. Square brackets hold non-standard residues; d marks the D form. Peptide text beside a SMILES is read from it. ξ: configuration not given here. ξF = NC(Cc1ccccc1)C(=O)O
# Tests used:
# Glucagon receptor = Glucagon receptor (Rattus norvegicus, UniProt P30082); experiment: Agonist activity at rat glucagon receptor expressed in HEK293 cells assessed as stimulation of cAMP accumulation by FRET assay; type: functional, cell-based
# [1] = target: T1, Glucagon-like peptide 1 receptor (Rattus norvegicus, UniProt P32301); experiment: Agonist activity at rat GLP-1R expressed in HEK293 cells assessed as stimulation of cAMP accumulation by FRET assay; type: functional, cell-based
# T1 sequence (P32301 whole entry): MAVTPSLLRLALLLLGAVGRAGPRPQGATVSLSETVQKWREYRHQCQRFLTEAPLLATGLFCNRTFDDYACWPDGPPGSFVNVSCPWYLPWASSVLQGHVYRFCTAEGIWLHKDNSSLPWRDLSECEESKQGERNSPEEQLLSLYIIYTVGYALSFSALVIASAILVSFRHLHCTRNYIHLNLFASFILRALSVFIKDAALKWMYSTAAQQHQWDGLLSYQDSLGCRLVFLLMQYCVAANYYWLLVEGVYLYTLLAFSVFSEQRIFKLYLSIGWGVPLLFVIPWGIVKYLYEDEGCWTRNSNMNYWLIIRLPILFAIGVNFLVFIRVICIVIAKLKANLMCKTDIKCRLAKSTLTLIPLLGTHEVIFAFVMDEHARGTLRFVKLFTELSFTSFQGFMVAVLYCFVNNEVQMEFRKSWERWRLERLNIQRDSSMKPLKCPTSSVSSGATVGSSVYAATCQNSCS
# [2] = target: T2, Neuropeptide Y receptor type 2 (Homo sapiens, UniProt P49146); experiment: Agonist activity at human NPY2R expressed in HEK293 cells assessed as inhibition of adenosine-induced stimulation of cAMP accumulation by FRET assay; type: functional, cell-based
# T2 sequence (P49146 whole entry): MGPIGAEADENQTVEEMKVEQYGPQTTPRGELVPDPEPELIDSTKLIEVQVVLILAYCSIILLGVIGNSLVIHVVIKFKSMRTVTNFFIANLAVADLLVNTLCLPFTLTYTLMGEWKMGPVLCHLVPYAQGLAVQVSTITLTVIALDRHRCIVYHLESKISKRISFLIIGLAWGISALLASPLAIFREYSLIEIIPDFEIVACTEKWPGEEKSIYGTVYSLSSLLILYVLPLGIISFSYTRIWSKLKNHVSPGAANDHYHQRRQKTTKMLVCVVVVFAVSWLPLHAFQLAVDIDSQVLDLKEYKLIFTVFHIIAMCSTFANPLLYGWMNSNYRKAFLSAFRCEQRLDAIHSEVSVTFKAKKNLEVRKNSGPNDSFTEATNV
# [3] = target: T3, Glucagon-like peptide 1 receptor (Homo sapiens, UniProt P43220); experiment: Agonist activity at human GLP-1R expressed in HEK293 cells assessed as stimulation of cAMP accumulation by FRET assay; type: functional, cell-based
# [4] = target: T3, Glucagon-like peptide 1 receptor; experiment: Displacement of GLP-1-red from human GLP-1R expressed in CHO-K1 cells by fluorescent competitive binding assay; type: cell-based
# [5] = target: T4, Neuropeptide Y receptor type 1 (Homo sapiens, UniProt P25929); experiment: Agonist activity at human NPY1R expressed in HEK293 cells assessed as inhibition of adenosine-induced stimulation of cAMP accumulation by FRET assay; type: functional, cell-based
# T4 sequence (P25929 whole entry): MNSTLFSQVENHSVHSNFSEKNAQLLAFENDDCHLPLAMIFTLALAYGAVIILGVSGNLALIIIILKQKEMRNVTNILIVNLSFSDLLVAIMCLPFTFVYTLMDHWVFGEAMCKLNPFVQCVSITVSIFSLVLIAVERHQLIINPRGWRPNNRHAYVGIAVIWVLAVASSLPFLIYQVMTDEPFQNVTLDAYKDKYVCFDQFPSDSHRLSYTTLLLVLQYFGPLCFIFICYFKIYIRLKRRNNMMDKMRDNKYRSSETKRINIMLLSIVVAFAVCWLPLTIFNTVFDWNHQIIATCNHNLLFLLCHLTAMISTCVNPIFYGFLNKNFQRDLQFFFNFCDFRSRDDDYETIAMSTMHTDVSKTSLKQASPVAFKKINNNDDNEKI
# Rattus norvegicus [6] = experiment: Suppression of cumulative food intake in lean Sprague-Dawley rat at 0.3 to 60 nmol/kg dosed daily for 2 days; type: functional, organism-based; conditions: dose 0.3-60 nmol/kg, time 2.0 day
# [7] = Toxicity in lean Sprague-Dawley rat assessed as induction at 0.3 to 60 nmol/kg dosed daily for 2 days by kaolin consumption assay; conditions: in vivo, 48 h
# Rattus norvegicus [8] = experiment: Suppression of body weight in Sprague-Dawley rat model of DIO at 10 nmol/kg dosed daily for 5 days; type: functional; conditions: time 5 day
# [9] = target: T3, Glucagon-like peptide 1 receptor; experiment: Agonist activity at human GLP-1R expressed in HEK293 cells assessed as stimulation of cAMP accumulation in presence of GLP-1R antagonist exendin9-39 by FRET assay; type: functional, cell-based
# Summary of the method: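 HEK293 cells stably expressing human GLP-1R, transduced with H188 cAMP FRET reporter (16 h, MOI 25), read in SES (pH 7.4, 11 mM glucose, 0.1% BSA). Antagonist Ex(9–39) added 20 min before agonist. Excitation 435 nm; 485/535 emission ratio baseline-normalized, read in real time. Triplicate independent runs; EC50 by nonlinear regression of peak FRET values.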
# [10] = Intrinsic clearance in Sprague-Dawley rat liver microsomes at 30 uM in presence of NADPH by HPLC analysis; type: ADME, Microsome
# Rattus norvegicus [11] = experiment: Suppression of blood glucose level in prediabetic Sprague-Dawley rat model of DIO assessed as reduction in post-dextrose bolus blood glucose at 10 nmol/kg dosed daily for 5 days by IPGTT method; type: functional, organism-based; conditions: time 5.0 day
# Suncus murinus [12] = experiment: Improvement in glucose clearance in musk shrew at 10 nmol/kg, ip measured 20 to 60 mins following glucose administration by IPGTT method; type: functional, organism-based; conditions: time 20-60 min
# Summary of the method: (§1)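 Male musk shrews (~8 months, 60–65 g, n = 9), within-subject counterbalanced. Baseline tail glucose by glucometer, then IP drug or saline (1 mL/100 g); 30 min later IP glucose 2 g/kg, glucose read at 20, 40, 60 and 120 min.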
# Pancreatic islet [13] = experiment: Stimulation of glucose stimulated insulin secretion in rat pancreatic islets at 50 nM in presence of 10 mM glucose incubated for 60 mins; type: functional, tissue-based
# [14] = Half life in Sprague-Dawley rat liver microsomes at 30 uM in presence of NADPH by HPLC analysis; type: ADME, Microsome
# Suncus murinus [15] = experiment: Improvement in glucose clearance in musk shrew assessed as increase in plasma glucose clearing rate at 10 nmol/kg, ip measured 20 to 60 mins following glucose administration by IPGTT method; type: functional, organism-based; conditions: time 20-60 min; summary of the method: as §1
# Pancreatic islet [16] = experiment: Stimulation of glucose stimulated insulin secretion in rat pancreatic islets at 50 nM in presence of 3 mM glucose incubated for 60 mins; type: functional, tissue-based
# Rattus norvegicus [17] = experiment: Suppression of food intake in Sprague-Dawley rat model of DIO at 10 nmol/kg dosed daily for 5 days; type: functional, organism-based; conditions: time 5.0 day
# [18] = Toxicity in musk shrew assessed as induction of emesis at 10 to 60 nmol/kg, ip measured after 120 mins; type: organism-based; conditions: suncus murinus, in vivo, 2 h, dose 10-60 nmol/kg
# Rattus norvegicus [19] = experiment: Suppression of cumulative food intake in lean Sprague-Dawley rat at 10 to 20 nmol/kg dosed daily for 2 days relative to control; type: functional; conditions: dose 10-20 nmol/kg, time 2 day
# Rattus norvegicus [20] = experiment: Suppression of fasting blood glucose in Sprague-Dawley rat model of DIO at 10 nmol/kg dosed daily for 5 days; type: functional, organism-based; conditions: time 5.0 day
# Rattus norvegicus [21] = experiment: Effect on glucose clearance in Sprague-Dawley rat model of DIO at 10 nmol/kg dosed daily for 5 days; type: functional, organism-based; conditions: time 5.0 day
# [22] = target: T5, Neuropeptide Y receptor type 2 (Homo sapiens) (UniProt P49146); experiment: Agonist activity at human NPY2R expressed in HEK293 cells assessed as inhibition of adenosine-induced stimulation of cAMP accumulation in presence of NPY2-R antagonist […] by FRET assay; type: functional, cell-based
# T5 sequence (whole entry): T2 sequence (P49146 whole entry)
# Glucagon receptor, sequence (P30082 whole entry): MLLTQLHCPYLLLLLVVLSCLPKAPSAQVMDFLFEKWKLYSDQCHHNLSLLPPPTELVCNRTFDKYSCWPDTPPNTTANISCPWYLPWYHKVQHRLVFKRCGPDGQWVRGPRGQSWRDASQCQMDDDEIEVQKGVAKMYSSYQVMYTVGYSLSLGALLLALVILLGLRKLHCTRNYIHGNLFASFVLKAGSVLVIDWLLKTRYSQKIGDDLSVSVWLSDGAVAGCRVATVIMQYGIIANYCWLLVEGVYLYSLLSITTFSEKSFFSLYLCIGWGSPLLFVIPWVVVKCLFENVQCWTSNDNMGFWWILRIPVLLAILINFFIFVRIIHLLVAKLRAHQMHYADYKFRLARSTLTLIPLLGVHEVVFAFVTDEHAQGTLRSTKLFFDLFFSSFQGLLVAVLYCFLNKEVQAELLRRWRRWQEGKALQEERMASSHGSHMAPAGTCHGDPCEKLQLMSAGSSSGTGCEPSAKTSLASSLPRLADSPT
# T3 sequence (P43220 whole entry): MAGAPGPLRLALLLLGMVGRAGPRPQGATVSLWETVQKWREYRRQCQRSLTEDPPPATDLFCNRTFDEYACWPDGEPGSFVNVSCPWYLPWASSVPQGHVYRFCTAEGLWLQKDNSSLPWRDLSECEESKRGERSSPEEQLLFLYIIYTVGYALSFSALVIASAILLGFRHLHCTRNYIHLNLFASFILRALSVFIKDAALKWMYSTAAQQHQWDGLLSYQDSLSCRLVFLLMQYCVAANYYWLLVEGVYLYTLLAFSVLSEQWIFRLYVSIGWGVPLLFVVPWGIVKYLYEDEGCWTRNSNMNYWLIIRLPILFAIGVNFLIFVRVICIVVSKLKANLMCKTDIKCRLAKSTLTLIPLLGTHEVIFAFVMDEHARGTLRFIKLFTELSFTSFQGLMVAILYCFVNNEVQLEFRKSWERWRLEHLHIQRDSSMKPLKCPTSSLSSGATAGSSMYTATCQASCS
compound,measurement,setting,value
CC[C@H](C)[C@H](NC(=O)C(Cc1ccccc1)NC(=O)[C@H](CC(C)C)NC(=O)[C@H](CCCNC(=N)N)NC(=O)[C@@H](NC(=O)[C@H](C)NC(=O)[C@H](CCC(=O)O)NC(=O)[C@H](CCC(=O)O)NC(=O)[C@H](CCC(=O)O)NC(=O)[C@H](CCSC)NC(=O)[C@H](CCC(N)=O)NC(=O)[C@H](CCCCN)NC(=O)[C@H](CO)NC(=O)[C@H](CC(C)C)NC(=O)[C@H](CC(=O)O)NC(=O)[C@H](CO)NC(=O)[C@@H](NC(=O)[C@H](Cc1ccccc1)NC(=O)[C@@H](NC(=O)CNC(=O)[C@H](CCC(N)=O)NC(=O)[C@H](CO)NC(=O)[C@@H](N)Cc1cnc[nH]1)[C@@H](C)O)[C@@H](C)O)C(C)C)C(=O)N[C@@H](CCC(=O)O)C(=O)N[C@@H](Cc1c[nH]c2ccccc12)C(=O)N[C@@H](CC(C)C)C(=O)N[C@@H](CCCCN)C(=O)N[C@@H](CC(N)=O)C(=O)NCC(=O)NCC(=O)N1CCC[C@@H]1C(=O)N[C@@H](CO)C(=O)N[C@@H](CCCNC(=N)N)C(=O)N[C@@H](Cc1cnc[nH]1)C(=O)N[C@@H](Cc1ccc(O)cc1)C(=O)N[C@@H](CC(C)C)C(=O)N[C@@H](CC(N)=O)C(=O)N[C@@H](CC(C)C)C(=O)N[C@H](C(=O)N[C@H](C(=O)N[C@@H](CCCNC(=N)N)C(=O)N[C@@H](CCC(N)=O)C(=O)N[C@@H](CCCNC(=N)N)C(=O)N[C@@H](Cc1ccc(O)cc1)C(=O)O)[C@@H](C)O)C(C)C (some centres undefined),EC50,Glucagon receptor; hek293,0.03 µM
same,EC50,[1]; hek293,0.00012 µM
same,IC50,[2]; hek293,0.032 µM
same,EC50,[3]; hek293,0.00024 µM
same,IC50,[4]; cho-k1,0.0275 µM
CC[C@H](C)[C@H](NC(=O)C(Cc1ccccc1)NC(=O)[C@H](CC(C)C)NC(=O)[C@H](CCCNC(=N)N)NC(=O)[C@@H](NC(=O)[C@H](C)NC(=O)[C@H](CCC(=O)O)NC(=O)[C@H](CCC(=O)O)NC(=O)[C@H](CCC(=O)O)NC(=O)[C@H](CCSC)NC(=O)[C@H](CCC(N)=O)NC(=O)[C@H](CCCCN)NC(=O)[C@H](CO)NC(=O)[C@H](CC(C)C)NC(=O)[C@H](CC(=O)O)NC(=O)[C@H](CO)NC(=O)[C@@H](NC(=O)[C@H](Cc1ccccc1)NC(=O)[C@@H](NC(=O)CNC(=O)[C@H](CCC(N)=O)NC(=O)[C@H](CO)NC(=O)[C@@H](N)Cc1cnc[nH]1)[C@@H](C)O)[C@@H](C)O)C(C)C)C(=O)N[C@@H](CCC(=O)O)C(=O)N[C@@H](Cc1c[nH]c2ccccc12)C(=O)N[C@@H](CC(C)C)C(=O)N[C@@H](CCCCN)C(=O)N[C@@H](CC(N)=O)C(=O)N[C@@H](CCCNC(=N)N)C(=O)N[C@@H](Cc1cnc[nH]1)C(=O)N[C@@H](Cc1ccc(O)cc1)C(=O)N[C@@H](CC(C)C)C(=O)N[C@@H](CC(N)=O)C(=O)N[C@@H](CC(C)C)C(=O)N[C@H](C(=O)N[C@H](C(=O)N[C@@H](CCCNC(=N)N)C(=O)N[C@@H](CCC(N)=O)C(=O)N[C@@H](CCCNC(=N)N)C(=O)N[C@@H](Cc1ccc(O)cc1)C(=O)O)[C@@H](C)O)C(C)C (some centres undefined) (H-HSQGTFTSDLSKQMEEEAVRL[ξF]IEWLKNRHYLNLVTRQRY-OH),EC50,Glucagon receptor,> 3 µM
same,IC50,[2],0.061 µM
same,EC50,[3],0.000533 µM
same,IC50,[4],0.321 µM
H-HSQGTFTSDLSKQMEEEAVRLFIEWLKNRYYASLRRHYLNLVTRQRY-NH2,EC50,Glucagon receptor,> 3 µM
same,IC50,[5],0.082 µM
same,IC50,[4],> 1 µM
H-HSQGTFTSDLSKQMEEWAVRLFIEWLKNGGPSRYYASLRRHYLNLVTRQRY-NH2,EC50,Glucagon receptor,> 3 µM
same,IC50,[2],0.025 µM
same,EC50,[3],0.0023 µM
same,IC50,[4],> 1 µM
H-H[dS]QGTFTSDLSKYLEEEAVREFIAWLKNGGPSRHYLNLVTRQRY-NH2,Activity,Rattus norvegicus [6],Dose-dependent effect
same,EC50,Glucagon receptor,> 3 µM
same,Activity,[7],Non-Toxic
same,Activity,Rattus norvegicus [8],5%
same,Activity,[9],inactive
same,microsomal CLint at 30 µM,[10],32.5 µL/min/mg
same,EC50,[1],0.00048 µM
same,Activity,Rattus norvegicus [11],Active
same,Activity,Suncus murinus [12],Active
same,Activity,Pancreatic islet [13],Active
same,half-life at 30 µM,[14],2.27 h
same,IC50,[2],0.01 µM
same,EC50,[3],0.00033 µM
same,IC50,[5],0.027 µM
same,Activity,Suncus murinus [15],Active
same,Activity,Pancreatic islet [16],inactive
same,Activity,Rattus norvegicus [17],Active
same,Activity,[18],Non-Toxic
same,Activity,Rattus norvegicus [19],71.4%
same,IC50,[4],0.113 µM
same,Activity,Rattus norvegicus [20],Active
same,Activity,Rattus norvegicus [21],Active
same,Activity,[22],inactive
